The list is not random: actives were taken first. Their share in the collection is about 2.2%.
NR2E3 ag-1: NR2E3 (human) agonism. inhibition of corepressor binding, % at 4.78 µM. AID 2300. 320,000 tested, 0.12% active. Q9Y5X4. GST-NR2E3/biotin-RetCOR TR-FRET, 1536-well;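 active = percent inhibition above the cutoff of mean plus 3 SD of all tested compounds, set per screening campaign, cut at about 20% in these data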;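 note: 0% = DMSO wells and 100% = biotin wells as full block of FRET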
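Material: NR2E3–RetCOR corepressor complex / Incubation: Compound–protein incubation for 5 h at 4 °C / Dosing: compound at 4.8 µM, single dose / Detection: time-resolved FRET / Benchmarks: high control biotin, low control 0.6% DMSO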
GalR3 antag: blocks the human galanin receptor 3; inhibition, % at 3 µM; HEK293 GalR3-CNG cAMP membrane potential fluorescence; galR3 body fused to GalR1 C-terminus; 360,000 tested, 0.44% active; AID 651719; O60755;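 active = inhibition above the screen-wide average plus 3 SD, cut at about 13% in these data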;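 note: forskolin and galanin both at EC90 stimulate the cells; cAMP rise reported by CNG channel membrane potential dye signal; 0% = forskolin plus galanin with DMSO and 100% = forskolin alone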
Target sequence (O60755 1-299 limits assumed): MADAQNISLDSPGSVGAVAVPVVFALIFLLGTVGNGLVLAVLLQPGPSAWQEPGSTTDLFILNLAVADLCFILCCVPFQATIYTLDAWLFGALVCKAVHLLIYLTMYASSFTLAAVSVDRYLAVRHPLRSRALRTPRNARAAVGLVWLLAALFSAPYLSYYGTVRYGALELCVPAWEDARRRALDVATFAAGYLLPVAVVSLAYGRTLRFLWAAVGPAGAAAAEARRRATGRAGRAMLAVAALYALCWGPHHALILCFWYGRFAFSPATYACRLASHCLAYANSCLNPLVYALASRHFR
GAA850 FXN act: activators of GAA850 frataxin (FXN) promoter | 360,000 tested, 0.56% active | activation, % at 6 µM | AID 540364 | HEK293 lucGAA850 FXN promoter luciferase reporter, 24 h; percent of 10 µM SAHA response;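 active = activation above the average of all compounds screened plus 3 SD, cutoff fixed separately per campaign, cut at about 7.5% in these data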;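 note: 0% = DMSO wells and 100% = 10 µM SAHA wells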
V-ATPase pH: regulators of yeast V-ATPase proton transport; response, % at 10 µM; S. cerevisiae, pHLuorin cytosolic pH fluorescence; 350,000 tested, 0.37% active; AID 504577; in the data active = response mostly above about 7.3%, no sharp cut-off; inactive = mostly below about 5.4%; note: actives read high
HIV Env fusion: HIV envelope-mediated fusion inhibition. 360,000 tested, 1.1% active. AID 651610. HeLa-JRFL Env/CEM21 cell fusion, luciferase. inhibition, % at 12.3 µM;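 active = mean replicate inhibition score of at least 50 and every replicate individually at or above 50; inconclusive = only one of the two criteria met; inactive = mean below 50 and not all replicates reaching 50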;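 note: 0% = plate neutral controls and 100% = maraviroc near 300 nM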
NR2E3 ag-2: human photoreceptor-specific nuclear receptor agonism; Q9Y5X4; AID 602229; 360,000 tested, 0.35% active; CHO-S Gal4-NCOR/VP16-NR2E3 two-hybrid, luciferase; inhibition of corepressor binding, % at 3.98 µM;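 active = inhibition above the mean of all tested compounds plus 3 SD, cut at about 70% in these data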;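 note: 0% = DMSO with NR2E3 transfected cells and 100% = cells lacking NR2E3 construct; higher means lower luciferase signal from less NR2E3 corepressor binding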
An asterisk follows results filed as active; [ ] = remark or other dose.

Results for CO/N=C/c1ccc(N2CCN(C(=O)c3cccc(C(F)(F)F)c3)CC2)c([N+](=O)[O-])c1 ?
NR2E3 ag-1: -1; GalR3 antag: -6; GAA850 FXN act: 1; V-ATPase pH: 3; HIV Env fusion: 68*; NR2E3 ag-2: 19

What do the screens show for `CC(C)COC(=O)N(C)C[C@H]1OCc2ccccc2-c2c(n(C)c3ccccc23)C(=O)N([C@H](C)CO)C[C@@H]1C`?
HIV Env fusion: 62*[16.7 µM]

What do the screens show for `Cc1noc(C)c1S(=O)(=O)Nc1cccc2c1O[C@@H](CN(C)S(=O)(=O)c1cccs1)[C@@H](C)CN([C@H](C)CO)C2=O`?
HIV Env fusion: 43[16.7 µM]

What do the screens show for `C[C@@H]1CN([C@H](C)CO)S(=O)(=O)c2ccc(C#CC3CC3)cc2O[C@H]1CN(C)C(=O)c1ccccc1`?
HIV Env fusion: 23[16.7 µM]

Results for Cc1ccc(S(=O)(=O)N(C)C[C@H]2OCCCC[C@@H](C)Oc3ccc(NC(=O)Nc4ccccc4)cc3C(=O)N([C@H](C)CO)C[C@@H]2C)cc1 ?
HIV Env fusion: -16[16.7 µM]

Results for O=S(=O)(Nc1cc(Sc2ncn[nH]2)c(O)c2ccccc12)c1ccccc1 ?
GalR3 antag: -9; GAA850 FXN act: -15; V-ATPase pH: -1; HIV Env fusion: 18; NR2E3 ag-2: 103*

Results for CCc1cccc(NC(=O)C2CCCN2S(=O)(=O)c2ccc3c(c2)CC(C)N3C(C)=O)c1 (stereo not drawn) ?
NR2E3 ag-1: -1; GalR3 antag: -3; GAA850 FXN act: 1; V-ATPase pH: 0; HIV Env fusion: 61*; NR2E3 ag-2: 21

How did Cc1[nH]n(-c2ccccc2)c(=O)c1N=Nc1cccc(C(=O)O)c1 do in these assays?
NR2E3 ag-1: 2; GalR3 antag: -6; GAA850 FXN act: 2; V-ATPase pH: -1; HIV Env fusion: 58*; NR2E3 ag-2: -111

Results for Cc1ccc(S(=O)(=O)N(C)C[C@@H]2Oc3ccc(NC(=O)Cc4cn(C)c5ccccc45)cc3CC(=O)N([C@H](C)CO)C[C@@H]2C)cc1 ?
HIV Env fusion: 74*[16.7 µM]

What do the screens show for `CN(C)CCNC(=O)c1coc(=O)c(Br)c1`?
NR2E3 ag-1: -3; GalR3 antag: -2; GAA850 FXN act: 3; V-ATPase pH: 1; NR2E3 ag-2: -9

What do the screens show for `C/C(=N\NC(=O)C1CCCN(S(=O)(=O)c2ccccc2)C1)c1ccccn1` (stereo not drawn)?
NR2E3 ag-1: -1; GalR3 antag: -4; GAA850 FXN act: -3; V-ATPase pH: 1; NR2E3 ag-2: -4

What do the screens show for `C=CC[n+]1ccc(/C=C2\C=Cc3cc(C)ccc3N2CC)c2ccccc21`?
GAA850 FXN act: -8; V-ATPase pH: -2; NR2E3 ag-2: 93*

Results for Fc1ccc(-c2nc3c4ccccc4ccn3c2Cc2ccccc2C(F)(F)F)cc1 ?
NR2E3 ag-2: -55

Results for CC(=O)N1Cc2cc(C(=O)NCc3cc(F)cc(F)c3)nc(-c3cccc(C4=CCCC4)c3)c2[C@H]1CCO ?
HIV Env fusion: 27[16.7 µM]

Results for CCS(=O)(=O)N1Cc2ccccc2CC1C(=O)N(C)Cc1ccc(OC)c(F)c1 (stereo not drawn) ?
NR2E3 ag-1: -1; GalR3 antag: -6; GAA850 FXN act: -1; V-ATPase pH: 15*; HIV Env fusion: 7; NR2E3 ag-2: 7

How did Cc1cccc(CS(=O)(=O)c2nnc([C@H](Cc3ccccc3)NC(=O)OC(C)(C)C)o2)c1 do in these assays?
NR2E3 ag-1: 1; GAA850 FXN act: 4; V-ATPase pH: 4; NR2E3 ag-2: -24

What do the screens show for `C[C@H]1CCCCO[C@H](CN(C)C(=O)Nc2ccc(F)cc2)[C@@H](C)CN([C@@H](C)CO)C(=O)c2cc(NC(=O)Nc3ccc(F)cc3)ccc2O1`?
HIV Env fusion: 62*[16.7 µM]

High-throughput results deposited in PubChem by several laboratories.
